Measurements published in article PMC7111758 (Tetrahedron, 2019).

Tests used:
[1] = test system: adenovirus-2; assay: Antiviral assay, virus-induced cytopathic effect, adenovirus-2; assay type: cell-based; conditions: for EC50: Human mastadenovirus C, read-out: Antiviral activity - EC50 Adeno-2
[2] = test system: varicella-zoster virus (VZV) strain Oka (TK+); assay: microbe, parasite or virus in culture; assay type: cell-based; conditions: Human alphaherpesvirus 3, HEL, read-out: Antiviral activity - EC50 VZV Oka (TK+)
[3] = test system: herpes simplex virus type 2 (HSV-2) strain G; assay: Antiviral assay, virus-induced cytopathic effect in HEL cells, HSV-2 G; assay type: cell-based; conditions: Human alphaherpesvirus 2, HEL, read-out: Antiviral activity - EC50 HSV-2 G (TK+)
[4] = test system: HEL cells; assay: Cytotoxicity, microscopically detectable alteration of cell morphology; assay type: cell-based, human; conditions: for Cytotoxicity MCC (minimum cytotoxic concentration): microscopically detectable alteration of cell morphology
[5] = test system: vaccinia virus (VACV); assay: microbe, parasite or virus in culture; assay type: cell-based; conditions: for EC50: Orthopoxvirus vaccinia, HEL, read-out: Antiviral activity - EC50 VACV
[6] = test system: human cytomegalovirus (HCMV) strain Davis; assay: Antiviral assay, virus-induced cytopathic effect in HEL cells, HCMV Davis; assay type: cell-based; conditions: Human betaherpesvirus 5, HEL, read-out: Antiviral activity - EC50 HCMV Davis
[7] = Cytostatic activity, inhibition of HEL cell growth; assay type: cell-based; conditions: human, HEL cells
Method in brief: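 HEL cells seeded at 5 × 10^3 cells/well, allowed to proliferate 24 h, then given medium with different concentrations of test compound. After three days at 37 °C, cell number counted with a Coulter counter. CC50 is the concentration reducing proliferation by 50% relative to untreated control cell counts.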

[8] = test system: human cytomegalovirus (HCMV) strain AD-169; assay: Antiviral assay, virus-induced cytopathic effect in HEL cells, HCMV AD-169; assay type: cell-based; conditions: HCMV replication; compared with reference drug ganciclovir

SMILES	EC50 [1] [µM]	EC50 [2] [µM]	EC50 [3] [µM]	Cytotoxicity MCC (minimum cytotoxic concentration) [4] [µM]	EC50 [5] [µM]	EC50 [6] [µM]	CC50 at 3 days [7] [µM]	activity against adenoviruses ([1]; in words)	cytotoxicity for HEL cells ([4]; no cytotoxicity up to the highest concentration tested) [µM]	EC50 against HCMV relative to ganciclovir [8]	activity against vaccinia virus (poxvirus) [5]
CC(=O)O.NC1=NC(=O)N(CC(O)C(F)(F)F)CN1 (centres unmarked) [compound 23, 6-Amino-4-oxo-3-(3,3,3-trifluoro-2-hydroxypropyl)-1,2,3,4-tetrahydro-1,3,5-triazin-1-ium acetate]	> 100	> 100	> 100	>100	> 100	> 100	–	–	–	–	–
Nc1nc2c(ncn2COCCO)c(=O)[nH]1 [ACV, acyclovir, reference compound]	–	–	0.21 ± 0.12	>440	> 250	–	> 440	–	–	–	–
O=c1[nH]c(=O)n([C@H]2C[C@H](O)[C@@H](CO)O2)cc1/C=C/Br [BVDU, brivudine, reference compound]	–	0.023 ± 0.021	123 ± 26	>300	11.3 ± 6.4	–	> 300	–	–	–	–
CC(C)OP(=O)(CO[C@H](CF)Cn1cnc(N)nc1=O)OC(C)C [8a, Diisopropyl (S)-{[(1-(4-amino-2-oxo-1,3,5-triazin-1(2H)-yl)-3-fluoropropan-2-yl)oxy]methyl}phosphonate]	> 100	11.7 ± 4	17.5 ± 10.6	>100	> 100	7.9 ± 5.5	> 100	inactive	> 100	about three times higher	inactive
CCOC(=O)C(C)NP(=O)(COC(CF)CN1CN2C=C(c3ccc(OC)cc3)NC2=NC1=O)NC(C)C(=O)OCC (centres unmarked) [19c, Diethyl 2,2'-(((((1-fluoro-3-(7-(4-methoxyphenyl)-2-oxo-2,8-dihydroimidazo[1,2-a][1,3,5]triazin-3(4H)-yl)propan-2-yl)oxy)methyl)phosphoryl)bis(azanediyl))-dipropionate]	> 100	> 100	> 100	>100	> 100	> 100	–	–	–	–	–
CCOC(=O)C(C)NP(=O)(COC(CF)CN1CN2C=C(c3ccccc3)NC2=NC1=O)NC(C)C(=O)OCC (centres unmarked) [19a, Diethyl 2,2'-(((((1-fluoro-3-(2-oxo-7-phenyl-2,8-dihydroimidazo[1,2-a][1,3,5]triazin-3(4H)-yl)propan-2-yl)oxy)methyl)phosphoryl)bis(azanediyl))-dipropionate]	> 100	> 100	> 100	>100	> 100	> 100	–	–	–	–	–
Nc1ncn(CC(OCP(=O)(O)O)C(F)(F)F)c(=O)n1 (centres unmarked) [compound 25, {[(3-(4-Amino-2-oxo-1,3,5-triazin-1(2H)-yl)-1,1,1-trifluoropropan-2-yl)oxy]methyl}phosphonic acid]	> 100	> 100	> 100	>100	> 100	> 100	–	–	–	–	–
CCOC(=O)C(C)NP(=O)(COC(CF)CN1CN2C=C(c3ccc([N+](=O)[O-])cc3)NC2=NC1=O)NC(C)C(=O)OCC (centres unmarked) [19b, Diethyl 2,2'-(((((1-fluoro-3-(7-(4-nitrophenyl)-2-oxo-2,8-dihydroimidazo[1,2-a][1,3,5]triazin-3(4H)-yl)propan-2-yl)oxy)methyl)phosphoryl)bis(azanediyl))-dipropionate]	> 100	> 100	> 100	>100	> 100	> 100	–	–	–	–	–
Nc1ccn(C[C@@H](CO)OCP(=O)(O)O)c(=O)n1 [CDV, cidofovir, reference compound]	8.3 ± 2.1	–	1.3 ± 0.4	>300	26 ± 12	0.73 ± 0.31	> 300	–	–	–	–
Nc1ncn(C[C@@H](CF)OCP(=O)(O)O)c(=O)n1 [compound 9, (S)-{[1-(4-Amino-2-oxo-1,3,5-triazin-1(2H)-yl)-3-fluoropropan-2-yl]oxymethyl}phosphonic acid]	> 100	> 100	> 100	>100	> 100	> 100	–	–	–	–	–
Nc1ncn(CC(O)C(F)(F)F)c(=O)n1 (centres unmarked) [compound 22, 4-Amino-1-(3,3,3-trifluoro-2-hydroxypropyl)-1,3,5-triazin-2(1H)-one]	268 ± 178	40.6 ± 11.7	230 ± 29	>446	> 446	200 ± 17.8	> 446	–	–	–	–
Nc1nc(O)c2ncn(COC(CO)CO)c2n1 [GCV, ganciclovir, reference compound]	–	–	0.03	>350	> 100	3 ± 2.7	> 350	–	–	–	–
NC1=NC(=O)N(C[C@@H](CF)OCP(=O)(O)O)CN1 [compound 13, (S)-1-[3-Fluoro-2-(phosphonomethoxy)propyl]-5,6-dihydro-5-azacytosine]	> 100	> 100	> 100	>100	> 100	> 100	–	–	–	–	–
